Results reported in ChEMBL document CHEMBL2010702, “Design and evaluation of a series of pyrazolopyrimidines as p70S6K inhibitors” (Bioorg Med Chem Lett, 2012).

Columns and labels:
[1] = target: Ribosomal protein S6 kinase beta-1 (Homo sapiens, UniProt P23443, D18H/T412E); test: Inhibition of human p70S6K D18H and T412E mutant using RRRLSSLRA as substrate after 3 hrs by luciferase-luciferin-coupled chemiluminescence assay
[2] = Cmax in rat at 2.5 mg/kg, po; assay type: ADME, organism-based; set-up: dose 2.5 mg/kg, route oral; conditions: in vivo
[3] = Half life in rat at 2.5 mg/kg, po; assay type: ADME, organism-based; set-up: dose 2.5 mg/kg, route oral; conditions: in vivo
[4] = Half life in rat at 2.5 mg/kg, iv; assay type: ADME, organism-based; set-up: dose 2.5 mg/kg, route intravenous; conditions: in vivo
[5] = Inhibition of p70S6K-mediated S6 phosphorylation in human A549 cells after 3 hrs by chemiluminescence assay; assay type: cell-based; conditions: A549, 3 h
Summary of the method: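 A549 cells seeded at 7.5 × 10^3/well in DMEM with 10% FBS and 1% non-essential amino acids, grown 48 h at 37 °C, then exposed 3 h to compound ([…], triplicate, 0.2% DMSO). Fixed in formaldehyde, blocked, probed overnight at 4 °C with anti-phospho-S6 (Ser240/244) or anti-total-S6, then HRP secondary; chemiluminescent ELISA read-out.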

[6] = Cmax in rat at 2.5 mg/kg, iv; assay type: ADME, organism-based; set-up: dose 2.5 mg/kg, route intravenous; conditions: in vivo
Rattus norvegicus [7] = test: Dose normalized AUC in rat at 2.5 mg/kg, po; assay type: ADME, organism-based; set-up: dose 2.5 mg/kg, route oral; conditions: in vivo
Rattus norvegicus [8] = test: Dose normalized AUC in rat at 2.5 mg/kg, iv; assay type: ADME, organism-based; set-up: dose 2.5 mg/kg, route intravenous; conditions: in vivo
[9] = Oral bioavailability in rat at 2.5 mg/kg; assay type: ADME, organism-based; conditions: in vivo
[10] = Clearance in rat at 2.5 mg/kg, iv and 2.5 mg/kg, po; assay type: ADME, organism-based; conditions: in vivo
[11] = Volume of distribution in rat at 2.5 mg/kg, iv and 2.5 mg/kg, po; assay type: ADME, organism-based; conditions: in vivo
[12] = target: Ribosomal protein S6 kinase alpha-3 (Homo sapiens, UniProt P51812); test: Inhibition of Rsk2
[13] = target: RAC-alpha serine/threonine-protein kinase (Homo sapiens, UniProt P31749); test: Inhibition of Akt1
[14] = target: RAC-beta serine/threonine-protein kinase (Homo sapiens, UniProt P31751); test: Inhibition of Akt2
[15] = Inhibition of PKA
[16] = target: Serine/threonine-protein kinase pim-1 (Homo sapiens, UniProt P11309); test: Inhibition of PIM1
Mus musculus = test: Inhibition of p70S6K-mediated S6 phosphorylation in human PC3 cells xenografted in mouse at 100 mg/kg, po; assay type: functional; conditions: PC-3
PC-3 [17] = test: Antitumor activity against human PC3 cells xenografted in mouse assessed as tumor growth inhibition at 100 mg/kg, po bid for 14 days; assay type: functional; conditions: PC-3, 336 h, read-out: GI
Summary of the method: (§1)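 PC3 prostate carcinoma xenografts in mice; compound given orally at 30, 100 or 300 mg/kg twice daily for 14 days; tumor growth inhibition recorded.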

PC-3 [18] = test: Antitumor activity against human PC3 cells xenografted in mouse assessed as tumor growth inhibition compound administered po bid for 14 days; assay type: functional, organism-based; summary of the method: as §1
PC-3 [19] = test: Antitumor activity against human PC3 cells xenografted in mouse assessed as tumor growth inhibition at 30 mg/kg, po bid for 14 days; assay type: functional; conditions: PC-3, 336 h, read-out: GI; summary of the method: as §1
PC-3 [20] = test: Antitumor activity against human PC3 cells xenografted in mouse assessed as tumor growth inhibition at 300 mg/kg, po bid for 14 days; assay type: functional; conditions: PC-3, 336 h, read-out: GI; summary of the method: as §1

Ribosomal protein S6 kinase alpha-3, sequence (P51812 whole entry): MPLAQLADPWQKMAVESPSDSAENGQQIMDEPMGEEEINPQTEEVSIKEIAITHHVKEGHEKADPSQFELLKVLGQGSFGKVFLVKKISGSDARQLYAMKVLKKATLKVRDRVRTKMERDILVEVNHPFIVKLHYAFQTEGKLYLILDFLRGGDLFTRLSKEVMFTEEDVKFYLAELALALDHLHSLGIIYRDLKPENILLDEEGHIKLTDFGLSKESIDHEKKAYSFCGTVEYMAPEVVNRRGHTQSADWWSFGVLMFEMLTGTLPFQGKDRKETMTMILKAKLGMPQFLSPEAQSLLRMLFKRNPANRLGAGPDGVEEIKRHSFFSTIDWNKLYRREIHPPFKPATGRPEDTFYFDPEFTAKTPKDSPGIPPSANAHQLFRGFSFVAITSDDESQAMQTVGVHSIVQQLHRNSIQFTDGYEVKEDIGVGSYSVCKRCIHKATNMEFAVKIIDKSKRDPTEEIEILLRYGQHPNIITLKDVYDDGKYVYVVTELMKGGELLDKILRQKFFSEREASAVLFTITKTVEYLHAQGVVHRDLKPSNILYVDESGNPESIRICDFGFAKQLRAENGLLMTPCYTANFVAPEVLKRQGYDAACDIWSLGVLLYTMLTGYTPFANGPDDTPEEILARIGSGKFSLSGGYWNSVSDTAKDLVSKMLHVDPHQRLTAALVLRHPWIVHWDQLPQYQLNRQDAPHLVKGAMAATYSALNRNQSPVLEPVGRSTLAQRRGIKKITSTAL
Ribosomal protein S6 kinase beta-1, sequence (P23443 whole entry D18H/T412E): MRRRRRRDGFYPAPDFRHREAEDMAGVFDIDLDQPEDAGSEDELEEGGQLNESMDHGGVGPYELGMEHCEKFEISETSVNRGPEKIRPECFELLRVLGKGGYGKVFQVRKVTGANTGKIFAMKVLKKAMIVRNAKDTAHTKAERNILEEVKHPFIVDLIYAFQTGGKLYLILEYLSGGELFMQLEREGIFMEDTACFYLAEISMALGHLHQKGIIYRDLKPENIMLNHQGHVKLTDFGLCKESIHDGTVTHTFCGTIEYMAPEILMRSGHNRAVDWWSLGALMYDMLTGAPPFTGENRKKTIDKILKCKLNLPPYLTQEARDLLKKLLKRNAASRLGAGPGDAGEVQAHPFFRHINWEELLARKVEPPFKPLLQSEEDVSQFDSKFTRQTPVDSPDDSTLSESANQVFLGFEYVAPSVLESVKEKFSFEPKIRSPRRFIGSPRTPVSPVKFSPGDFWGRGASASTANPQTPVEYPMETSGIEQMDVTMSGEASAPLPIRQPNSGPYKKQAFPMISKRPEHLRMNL
RAC-beta serine/threonine-protein kinase, sequence (P31751 whole entry): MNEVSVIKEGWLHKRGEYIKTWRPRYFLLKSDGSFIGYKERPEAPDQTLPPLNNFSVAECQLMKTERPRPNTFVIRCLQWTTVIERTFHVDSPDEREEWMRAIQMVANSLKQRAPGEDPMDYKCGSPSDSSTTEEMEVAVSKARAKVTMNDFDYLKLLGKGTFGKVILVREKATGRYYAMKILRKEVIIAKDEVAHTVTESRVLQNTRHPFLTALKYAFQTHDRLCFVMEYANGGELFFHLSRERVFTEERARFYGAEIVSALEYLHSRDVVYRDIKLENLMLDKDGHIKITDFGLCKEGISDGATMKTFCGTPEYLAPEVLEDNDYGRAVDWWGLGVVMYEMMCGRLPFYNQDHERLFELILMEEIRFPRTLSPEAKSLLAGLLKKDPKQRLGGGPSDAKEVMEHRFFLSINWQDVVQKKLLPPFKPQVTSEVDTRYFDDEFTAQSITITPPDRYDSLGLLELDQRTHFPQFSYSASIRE
RAC-alpha serine/threonine-protein kinase, sequence (P31749 whole entry): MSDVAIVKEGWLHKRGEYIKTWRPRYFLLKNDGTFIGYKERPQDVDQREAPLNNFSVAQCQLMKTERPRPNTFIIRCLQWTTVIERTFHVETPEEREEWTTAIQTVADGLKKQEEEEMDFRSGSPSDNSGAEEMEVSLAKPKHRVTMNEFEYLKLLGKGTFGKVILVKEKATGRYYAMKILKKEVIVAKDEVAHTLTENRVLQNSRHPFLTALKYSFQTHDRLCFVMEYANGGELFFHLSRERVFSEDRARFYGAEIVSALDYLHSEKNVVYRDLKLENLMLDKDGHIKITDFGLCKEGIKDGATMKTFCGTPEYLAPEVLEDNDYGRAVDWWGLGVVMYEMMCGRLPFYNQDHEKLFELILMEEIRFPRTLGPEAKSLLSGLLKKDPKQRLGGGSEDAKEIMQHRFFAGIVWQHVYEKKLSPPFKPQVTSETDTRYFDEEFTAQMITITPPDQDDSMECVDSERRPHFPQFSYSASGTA
Serine/threonine-protein kinase pim-1, sequence (P11309 whole entry): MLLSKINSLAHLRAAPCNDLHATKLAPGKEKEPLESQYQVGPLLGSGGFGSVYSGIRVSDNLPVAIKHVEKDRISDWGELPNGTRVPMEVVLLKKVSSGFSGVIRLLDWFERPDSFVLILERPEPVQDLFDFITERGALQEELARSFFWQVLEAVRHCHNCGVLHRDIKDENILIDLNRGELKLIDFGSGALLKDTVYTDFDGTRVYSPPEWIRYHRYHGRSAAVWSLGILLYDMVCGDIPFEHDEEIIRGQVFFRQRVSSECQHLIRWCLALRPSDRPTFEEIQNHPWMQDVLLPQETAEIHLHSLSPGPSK

| Structure (SMILES) | IC50 [1] [nM] | IC50 [5] [nM] | also measured |
| --- | --- | --- | --- |
| CCc1n[nH]c2ncnc(N3CCN(c4cc(Cl)ccc4C)CC3)c12 | 6 | 150 | Cmax [2]: 30 nM; half-life [3]: 1.4 h; half-life [4]: 7.1 h; Cmax [6]: 6290 nM; AUC/dose (Rattus norvegicus [7]): 0.02 µM·kg·h/mg; AUC/dose (Rattus norvegicus [8]): 1.74 µM·kg·h/mg; bioavailability [9]: 2%; clearance [10]: 25.8 mL/min/kg; Vd [11]: 6.3 L/kg |
| CCc1n[nH]c2ncnc(N3CCN(c4cc(Cl)cc(NCCN(CC)CC)c4C)CC3)c12 | 3 | 184 |  |
| Clc1cccc(N2CCN(c3ncnc4[nH]ncc34)CC2)c1 | 107 |  |  |
| CCc1n[nH]c2ncnc(N3CCN(c4cc(Cl)cc(NCCN5CCCC5)c4C)CC3)c12 | 3 | 80 |  |
| CCc1n[nH]c2ncnc(N3CCN(c4cc(Cl)cc(OCCN(C)C)c4C)CC3)c12 | 6 | 143 |  |
| Cc1nc(N2CCN(c3cc(Cl)ccc3C)CC2)c2cn[nH]c2n1 | > 2000 |  |  |
| Cc1c(NCCN(C)C)cc(Cl)cc1N1CCN(c2ncnc3[nH]nc(C(F)(F)F)c23)CC1 | 4 | 50 | IC50 [12]: 24 nM; IC50 [13]: 74 nM; IC50 [14]: 477 nM; IC50 [15]: 6 nM |
| CCc1n[nH]c2ncnc(N3CCN(c4cc(Cl)cc(CCCN(CC)CC)c4C)CC3)c12 | 3 | 211 |  |
| CCCc1n[nH]c2ncnc(N3CCN(c4cc(Cl)ccc4C)CC3)c12 | 6 | 275 |  |
| Cc1ccc(Cl)cc1N1CCN(c2ncnc3[nH]nc(Br)c23)CC1 | 7 | 86 |  |
| Clc1cccc(N2CCN(c3[nH]cnc4ncnc3-4)CC2)c1 | 196 |  |  |
| Cc1c(NCCN(C)C)cc(Cl)cc1N1CCN(c2ncnc3[nH]nc(Br)c23)CC1 | 2 | 43 | IC50 [12]: 248 nM; IC50 [13]: 53 nM; IC50 [14]: 311 nM; IC50 [15]: 25 nM; IC50 [16]: < 500 nM |
| Nc1ncnc(N2CCN(c3cccc(Cl)c3)CC2)c1[N+](=O)[O-] | 85 |  |  |
| CCc1n[nH]c2ncnc(N3CCN(c4cc(Cl)cc(NCCN(C)C)c4C)CC3)c12 | 2 | 45 | inhibition in vivo at 100 mg/kg (Mus musculus): > 60%; Cmax [2]: 150 nM; half-life [3]: 3.3 h; inhibition in vivo at 100 mg/kg (PC-3 [17]): 49%; half-life [4]: 2.9 h; growth inhibition (GI) (PC-3 [18]): Dose-dependent effect; Cmax [6]: 1470 nM; AUC/dose (Rattus norvegicus [7]): 0.45 µM·kg·h/mg; inhibition in vivo at 30 mg/kg (PC-3 [19]): 21%; IC50 [12]: 68 nM; inhibition in vivo at 300 mg/kg (PC-3 [20]): 69%; AUC/dose (Rattus norvegicus [8]): 1.72 µM·kg·h/mg; bioavailability [9]: 23%; IC50 [13]: 371 nM; clearance [10]: 17.4 mL/min/kg; IC50 [14]: 3020 nM; IC50 [15]: 42 nM; Vd [11]: 3.7 L/kg |
| CCc1n[nH]c2ncnc(N3CCN(c4cc(Cl)cc(CCCN5CCCC5)c4C)CC3)c12 | 2 | 152 |  |
| Cc1ccc(Cl)cc1N1CCN(c2ncnc3[nH]ncc23)CC1 | 13 | 1130 |  |
| CCc1n[nH]c2ncnc(N3CCN(c4cc(Cl)cc(OCCN5CCCC5)c4C)CC3)c12 | 5 | 243 |  |
| Nc1cc(N2CCN(c3cccc(Cl)c3)CC2)ncn1 | > 2000 |  |  |
| Cc1ccc(Cl)cc1N1CCN(c2ncnc3[nH]nc(C(F)(F)F)c23)CC1 | 29 | 41 |  |
| Cc1ccc(Cl)cc1N1CCN(c2ncnc(N)c2[N+](=O)[O-])CC1 | 3 |  |  |
| Clc1cccc(N2CCN(c3ncnc4[nH]ccc34)CC2)c1 | 162 |  |  |
| Cc1ccc(Cl)cc1N1CCN(c2ncnc3[nH]nc(C(C)C)c23)CC1 | 16 | 207 |  |
| Cc1c(N)ncnc1N1CCN(c2cccc(Cl)c2)CC1 | > 2000 |  |  |
| CCc1n[nH]c2ncnc(N3CCN(c4cc(Cl)cc(OCCN(CC)CC)c4C)CC3)c12 | 11 | 339 |  |
| Cc1ccc(Cl)cc1N1CCN(c2ncnc3[nH]nc(C)c23)CC1 | 9 | 500 |  |
